Measured values as given in ChEMBL document CHEMBL1129251 (J Med Chem, 1996).

How the values were obtained:
[1] = target: T1, Adrenergic receptor alpha-2 (Rattus norvegicus, UniProt P22086+P19328+P22909); experiment: Alpha-2 adrenergic receptor binding affinity was tested against membrane preparations of rat brain using 0.2 nM [3H]rauwolscine as radioligand
T1 sequence (P22086 whole entry): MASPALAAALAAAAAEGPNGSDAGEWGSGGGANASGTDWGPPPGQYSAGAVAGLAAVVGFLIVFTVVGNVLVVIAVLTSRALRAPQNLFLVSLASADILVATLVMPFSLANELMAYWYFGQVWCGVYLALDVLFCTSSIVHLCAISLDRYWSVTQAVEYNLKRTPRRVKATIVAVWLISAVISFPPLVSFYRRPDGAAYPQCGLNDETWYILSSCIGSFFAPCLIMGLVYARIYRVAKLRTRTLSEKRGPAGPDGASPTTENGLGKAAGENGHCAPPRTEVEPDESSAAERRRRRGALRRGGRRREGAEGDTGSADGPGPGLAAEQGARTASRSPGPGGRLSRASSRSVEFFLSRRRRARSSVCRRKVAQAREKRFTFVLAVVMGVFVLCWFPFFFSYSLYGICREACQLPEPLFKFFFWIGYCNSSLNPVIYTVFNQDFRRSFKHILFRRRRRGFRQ
T1 sequence (P19328 whole entry): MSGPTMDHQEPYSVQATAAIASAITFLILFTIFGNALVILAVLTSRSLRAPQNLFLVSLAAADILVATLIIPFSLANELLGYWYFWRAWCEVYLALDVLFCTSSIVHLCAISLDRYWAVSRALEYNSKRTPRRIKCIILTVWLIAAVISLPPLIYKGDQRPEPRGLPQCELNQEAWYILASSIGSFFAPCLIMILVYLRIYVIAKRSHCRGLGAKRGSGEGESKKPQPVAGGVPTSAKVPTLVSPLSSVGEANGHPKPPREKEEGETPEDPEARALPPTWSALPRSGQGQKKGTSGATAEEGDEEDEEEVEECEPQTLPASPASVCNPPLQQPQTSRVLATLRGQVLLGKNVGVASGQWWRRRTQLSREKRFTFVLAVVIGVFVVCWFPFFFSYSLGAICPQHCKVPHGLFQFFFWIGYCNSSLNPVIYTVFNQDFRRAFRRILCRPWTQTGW
T1 sequence (P22909 whole entry): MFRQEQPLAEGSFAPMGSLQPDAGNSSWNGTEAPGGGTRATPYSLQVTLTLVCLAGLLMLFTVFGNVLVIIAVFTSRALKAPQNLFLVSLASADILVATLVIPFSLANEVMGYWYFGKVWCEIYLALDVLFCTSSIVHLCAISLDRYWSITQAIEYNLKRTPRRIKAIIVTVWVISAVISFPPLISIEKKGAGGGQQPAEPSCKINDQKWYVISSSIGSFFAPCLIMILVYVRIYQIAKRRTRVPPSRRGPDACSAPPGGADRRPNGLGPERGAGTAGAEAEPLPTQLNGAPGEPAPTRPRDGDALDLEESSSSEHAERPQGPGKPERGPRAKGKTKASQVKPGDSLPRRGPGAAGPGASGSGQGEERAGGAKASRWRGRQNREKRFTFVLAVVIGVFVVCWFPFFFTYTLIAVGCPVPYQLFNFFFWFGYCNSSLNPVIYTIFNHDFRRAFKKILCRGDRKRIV
Summary of the method: (§1)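 Rat frontal cortex membranes at about 500 µg/mL protein, labelled with [3H]rauwolscine in Tris buffer pH 7.4 containing 10 mM EDTA. Nonspecific binding set by 10 µM phentolamine. 30 °C for 30 min, then filtration and scintillation counting, in triplicate.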

[2] = Selectivity ratio of Ki of alpha-1 adrenergic receptor to alpha-2 receptor
[3] = target: T2, Adrenergic receptor alpha-1 (Rattus norvegicus, UniProt P15823+P23944+P43140); experiment: Alpha-1 adrenergic receptor binding affinity in rat brain membranes; format: cell membranes
T2 sequence (P15823 whole entry): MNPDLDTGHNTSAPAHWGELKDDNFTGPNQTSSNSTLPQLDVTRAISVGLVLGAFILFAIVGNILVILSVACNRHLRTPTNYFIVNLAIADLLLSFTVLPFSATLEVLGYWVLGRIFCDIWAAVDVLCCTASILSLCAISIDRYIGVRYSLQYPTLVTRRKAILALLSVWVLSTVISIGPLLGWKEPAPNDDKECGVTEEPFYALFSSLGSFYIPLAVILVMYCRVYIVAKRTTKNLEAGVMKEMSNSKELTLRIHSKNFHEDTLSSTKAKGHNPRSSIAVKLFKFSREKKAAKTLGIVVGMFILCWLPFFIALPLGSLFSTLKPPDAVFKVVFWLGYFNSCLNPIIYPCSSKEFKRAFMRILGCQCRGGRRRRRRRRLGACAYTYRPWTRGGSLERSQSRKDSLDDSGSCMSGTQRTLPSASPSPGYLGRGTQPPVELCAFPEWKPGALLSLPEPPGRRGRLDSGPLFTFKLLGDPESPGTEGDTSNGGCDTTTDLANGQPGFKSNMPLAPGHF
T2 sequence (P23944 whole entry): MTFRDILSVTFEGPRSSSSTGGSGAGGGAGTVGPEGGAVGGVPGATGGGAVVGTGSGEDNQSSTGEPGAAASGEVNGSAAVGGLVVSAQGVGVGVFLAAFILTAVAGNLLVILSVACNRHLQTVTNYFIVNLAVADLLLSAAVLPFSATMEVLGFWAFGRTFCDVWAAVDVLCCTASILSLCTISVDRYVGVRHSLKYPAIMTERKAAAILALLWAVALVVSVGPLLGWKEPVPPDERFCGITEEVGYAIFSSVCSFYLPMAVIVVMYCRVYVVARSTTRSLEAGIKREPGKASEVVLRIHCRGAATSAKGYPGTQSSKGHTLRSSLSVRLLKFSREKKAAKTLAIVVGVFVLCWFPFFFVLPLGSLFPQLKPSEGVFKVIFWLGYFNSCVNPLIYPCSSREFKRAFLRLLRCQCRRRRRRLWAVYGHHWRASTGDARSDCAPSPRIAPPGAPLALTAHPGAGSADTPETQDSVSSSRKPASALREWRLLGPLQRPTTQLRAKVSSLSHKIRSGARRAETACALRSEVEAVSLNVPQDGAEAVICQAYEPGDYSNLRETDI
T2 sequence (P43140 whole entry): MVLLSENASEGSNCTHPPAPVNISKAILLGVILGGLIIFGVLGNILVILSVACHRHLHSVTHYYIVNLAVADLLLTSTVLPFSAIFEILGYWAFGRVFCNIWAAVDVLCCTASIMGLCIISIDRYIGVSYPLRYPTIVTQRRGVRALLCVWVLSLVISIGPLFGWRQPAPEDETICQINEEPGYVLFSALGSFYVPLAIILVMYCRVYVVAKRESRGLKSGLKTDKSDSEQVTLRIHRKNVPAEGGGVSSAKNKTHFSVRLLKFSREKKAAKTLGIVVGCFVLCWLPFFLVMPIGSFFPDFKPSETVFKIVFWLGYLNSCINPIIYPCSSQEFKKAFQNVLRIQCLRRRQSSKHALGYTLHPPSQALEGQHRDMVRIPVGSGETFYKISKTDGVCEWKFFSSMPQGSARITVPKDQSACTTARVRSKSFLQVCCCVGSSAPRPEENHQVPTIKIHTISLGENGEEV
Summary of the method: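 Rat frontal cortex membranes, washed in 50 mM Tris-HCl/10 mM MgCl2 pH 7.4, at about 300 µg/mL protein. Labelled with 0.1 nM [3H]prazosin in the same buffer. Nonspecific binding set by 10 µM phentolamine. 30 °C for 30 min, then filtration and scintillation counting, in triplicate.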

[4] = target: T1, Adrenergic receptor alpha-2; experiment: Alpha-2 adrenergic receptor binding affinity was tested against membrane preparations of rat brain.; summary of the method: as §1
[5] = target: T3, Adrenergic receptor alpha-2 (Homo sapiens, UniProt P08913+P18825+P18089); experiment: Antagonistic activity against Alpha-2 adrenergic receptor in human blood platelets; format: functional, tissue-based
T3 sequence (P08913 whole entry): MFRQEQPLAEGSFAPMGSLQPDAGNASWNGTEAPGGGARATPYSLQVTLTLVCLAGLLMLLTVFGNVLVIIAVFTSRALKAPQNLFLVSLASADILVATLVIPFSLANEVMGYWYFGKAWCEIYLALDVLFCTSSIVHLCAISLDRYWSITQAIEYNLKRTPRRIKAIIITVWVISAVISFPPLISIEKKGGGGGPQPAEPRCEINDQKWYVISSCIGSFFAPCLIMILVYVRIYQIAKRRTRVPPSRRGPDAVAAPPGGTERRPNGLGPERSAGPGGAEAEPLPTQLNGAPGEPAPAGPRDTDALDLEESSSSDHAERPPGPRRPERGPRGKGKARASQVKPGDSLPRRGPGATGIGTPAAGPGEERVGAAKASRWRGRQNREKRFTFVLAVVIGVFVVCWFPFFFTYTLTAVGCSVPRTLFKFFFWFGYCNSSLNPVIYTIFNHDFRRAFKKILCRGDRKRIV
T3 sequence (P18825 whole entry): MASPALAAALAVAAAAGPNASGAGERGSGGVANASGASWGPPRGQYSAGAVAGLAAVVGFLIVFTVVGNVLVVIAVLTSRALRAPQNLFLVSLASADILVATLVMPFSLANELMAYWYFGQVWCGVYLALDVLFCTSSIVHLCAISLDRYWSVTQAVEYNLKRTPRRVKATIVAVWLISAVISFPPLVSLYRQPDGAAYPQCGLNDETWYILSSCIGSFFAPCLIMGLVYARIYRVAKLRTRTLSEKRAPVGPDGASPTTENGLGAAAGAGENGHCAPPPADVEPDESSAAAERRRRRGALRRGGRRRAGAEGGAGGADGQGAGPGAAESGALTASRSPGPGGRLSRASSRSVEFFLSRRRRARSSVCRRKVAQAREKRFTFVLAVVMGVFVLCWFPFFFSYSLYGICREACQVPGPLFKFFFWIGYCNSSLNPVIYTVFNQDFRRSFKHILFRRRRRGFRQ
T3 sequence (P18089 whole entry): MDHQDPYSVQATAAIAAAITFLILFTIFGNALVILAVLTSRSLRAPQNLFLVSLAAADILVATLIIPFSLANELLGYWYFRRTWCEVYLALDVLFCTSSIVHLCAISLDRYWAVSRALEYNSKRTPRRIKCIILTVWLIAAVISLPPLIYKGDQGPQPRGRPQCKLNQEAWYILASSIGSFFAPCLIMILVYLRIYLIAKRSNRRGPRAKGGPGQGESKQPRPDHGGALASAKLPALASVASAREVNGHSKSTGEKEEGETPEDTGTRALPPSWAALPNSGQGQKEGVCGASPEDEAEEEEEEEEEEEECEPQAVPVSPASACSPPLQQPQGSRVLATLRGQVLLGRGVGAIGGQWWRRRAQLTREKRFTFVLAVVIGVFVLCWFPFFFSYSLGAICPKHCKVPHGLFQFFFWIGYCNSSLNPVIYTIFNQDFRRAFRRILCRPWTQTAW
Summary of the method: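 Human platelet-rich plasma pretreated with 1 mM aspirin. Inhibitor at various concentrations added 1 min before epinephrine (30-100 µM). Primary-wave aggregation measured; IC50 is the molar 50% inhibitory concentration.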

[6] = target: T2, Adrenergic receptor alpha-1; experiment: 50% Molar effective concentration for agonistic activity against Alpha-1 adrenergic receptor in rat aorta; format: functional, tissue-based
Summary of the method: (§2)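 Aorta from rats of 150-300 g, either sex. Tissue checked with 30 nM phenylephrine, then a cumulative phenylephrine curve. After 90 min the test agent was added cumulatively. Contraction expressed as % of the maximum to 1 µM phenylephrine (= 100%). EC50 is the molar 50% effective concentration; Emax is the maximal response relative to phenylephrine.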

[7] = Antagonistic activity against alpha2 adrenoceptor in human blood platelets expressed as IC50(medetomidine)/IC50(analog); format: functional
Summary of the method: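 Human platelet-rich plasma; inhibitor at various concentrations added 1 min before triggering aggregation with epinephrine (30-100 µM); aspirin 1 mM routinely added to study the primary-wave aggregation response.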

[8] = target: T4, Adrenergic receptor alpha-1 (Rattus norvegicus) (UniProt P15823+P23944+P43140); experiment: Agonistic activity against Alpha-1 adrenergic receptor in rat aorta expressed as percent maximal analog response relative to phenylephrine as 100%; format: functional, tissue-based; summary of the method: as §2
[9] = target: T3, Adrenergic receptor alpha-2; experiment: Alpha-2 adrenergic receptor antagonistic activity in human blood platelets.; format: functional, tissue-based
Summary of the method: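 Human platelet-rich plasma pretreated with 1 mM aspirin. Inhibitor at various concentrations added 1 min before epinephrine (30-100 µM).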

[10] = alpha 2 antagonistic adrenoceptor activity in human blood platelets Potency ratio: IC50(medetomidine)/IC50(analog); format: functional
Summary of the method: (§3)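 Inhibition of epinephrine (30-100 µM)-induced primary-wave aggregation in aspirin (1 mM)-treated human platelet-rich plasma, with inhibitor added 1 min before agonist.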

[11] = target: T4, Adrenergic receptor alpha-1 (Rattus norvegicus); experiment: Antagonistic activity against Alpha-1 adrenergic receptor in rat aorta; format: functional, tissue-based
Summary of the method: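 Rat aorta rings (rats 150-300 g, either sex) contracted by cumulative phenylephrine, with and without the antagonist. KB = [B]/(DR − 1), where DR is the dose ratio in the presence and absence of the antagonist.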

[12] = Alpha 2 antagonistic adrenoceptor activity in human blood platelets Potency ratio: IC50(medetomidine)/IC50(analog); format: functional; summary of the method: as §3

## C=C(c1c[nH]cn1)c1cccc2ccccc12
[1]
  Ki: 122 nM
[2]
  Ratio: 14.2
[3]
  Ki: 1734 nM

## Cc1cccc(C(C)c2c[nH]cn2)c1C (stereo unspecified) [MEDETOMIDINE]
[4]
  Ki: 25 nM

## CC(c1c[nH]cn1)c1cccc2ccccc12 (stereo unspecified)
[1]
  Ki: 13 nM
[5]
  IC50: 4300 nM
[6]
  EC50: 153 nM
[2]
  Ratio: 17.2
[3]
  Ki: 224 nM
[7]
  Potency ratio: 0.69
[8]
  Emax: 39%

## C/C=C(\c1c[nH]cn1)c1cccc2ccccc12
[1]
  Ki: 1890 nM
[9]
  IC50: 215400 nM
[10]
  Potency ratio: 0.01
[2]
  Ratio: 0.03
[11]
  Kb: 3390 nM
[3]
  Ki: 57 nM

## c1ccc2c3c(ccc2c1)CCCC3c1c[nH]cn1 (stereo unspecified)
[9]
  IC50: 97700 nM
[4]
  Ki: 1449 nM
[11]
  Kb: 136 nM
[3]
  Ki: 655 nM
[12]
  Potency ratio: 0.03

## c1cc2c3c(cccc3c1)C(c1c[nH]cn1)CC2 (stereo unspecified)
[1]
  Ki: 33 nM
[9]
  IC50: 14300 nM
[10]
  Potency ratio: 0.2
[2]
  Ratio: 1.67
[3]
  Ki: 55 nM
[8]
  Emax: 38%

## C[C@H](N)[C@H](O)c1ccc(O)c(O)c1 [LEVONORDEFRIN]
[4]
  Ki: 205 nM
[3]
  Ki: 9221 nM

## C/C=C(/c1c[nH]cn1)c1cccc2ccccc12
[1]
  Ki: 1474 nM
[2]
  Ratio: 0.26
[3]
  Ki: 387 nM

## CCC(c1c[nH]cn1)c1cccc2ccccc12 (stereo unspecified)
[1]
  Ki: 165 nM
[2]
  Ratio: 3.48
[3]
  Ki: 574 nM
